Experimental findings from ChEMBL document CHEMBL1914450, “1,7-Naphthyridine 1-oxides as novel potent and selective inhibitors of p38 mitogen activated protein kinase” (J Med Chem, 2011) are described below.

In brackets after ≈: the same amount, converted by molar mass. A value given as a limit tells only on which side of the number the result lay.

Data set [1] is described as follows: Solubility of the compound at pH 1.0. As to conditions: buffer. The data set is classed as physicochemical.
Data set [2] in a line: Solubility of the compound at pH 7.4. Conditions: buffer. The data set is classed as physicochemical.
Data set [3] can be described thus: Metabolic stability in human liver microsomes assessed as metabolic rate at 5 uM after 30 mins by UPLC-MS/MS analysis. As to conditions: read-out: Activity. The data set is classed as ADME, Microsome. The method, boiled down:
(§1)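 Test compound at 5 μM incubated 30 min at 37 °C with liver microsomes (1 mg/mL protein), with and without NADPH. Parent compound quantified by UPLC-MS/MS. Metabolic rate taken from parent peak area with NADPH versus without.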
A general note: Liver microsomes are a subcellular fraction often used to study metabolism.

The nature of data set [4]: Cmax in Wistar rat at 10 mg/kg, po by UPLC-MS/MS analysis. Conditions: in vivo. Also noted: dose 10 mg/kg, route oral. The data set is classed as ADME, organism-based. The method, boiled down:
(§2)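 Male Wistar rats received 1 mg/kg iv or 10 mg/kg po. Blood was drawn from the retro-orbital plexus at set time points and centrifuged (3000 rpm, 10 min, 4 °C). Plasma was stored at −20 °C and prepared by protein precipitation for analysis. Oral exposure was measured over 0–6 h. Values are mean ± SD, n = 2.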

A short description of data set [5]: Metabolic stability in rat liver microsomes assessed as metabolic rate at 5 uM after 30 mins by UPLC-MS/MS analysis. The data set is classed as ADME, Microsome. Conditions: read-out: Activity. The method in brief:
as §1

Data set [6] concerns Rattus norvegicus. Description: (§3) AUC (0 to 6 hrs) in Wistar rat at 10 mg/kg, po by UPLC-MS/MS analysis. Also noted: time < 6 hr, dose 10 mg/kg, route oral. As to conditions: in vivo, 6 h. The data set is classed as ADME, organism-based, Plasma. The method in brief: as §2
Data set [7] can be described thus: Half life in Wistar rat at 1 mg/kg, iv by UPLC-MS/MS analysis. The data set is classed as ADME, organism-based. Also noted: dose 1 mg/kg, route intravenous. As to conditions: in vivo. The method, boiled down:
as §2

A short description of data set [8]: Volume of distribution at steady state in Wistar rat at 1 mg/kg, iv by UPLC-MS/MS analysis. The data set is classed as ADME, organism-based. Also noted: dose 1 mg/kg, route intravenous. As to conditions: in vivo, read-out: Vdss. The method, boiled down:
(§4)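 Wistar rats dosed 1 mg/kg iv or 10 mg/kg po. Blood drawn from the retro-orbital plexus at set time points. Plasma separated by centrifugation (3000 rpm, 10 min, 4 °C) and stored at −20 °C until analysis. Values are mean of n = 2.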

Data set [9] concerns Rattus norvegicus. Put plainly: (§5) Bioavailability in Wistar rat at 10 mg/kg, po and at 1 mg/kg, iv measured up to 6 hrs. As to conditions: in vivo, 6 h. The data set is classed as ADME, organism-based. The method, boiled down: as §2
Data set [10] can be described thus: Tmax in Wistar rat at 10 mg/kg, po by UPLC-MS/MS analysis. The data set is classed as ADME, organism-based. Also noted: dose 10 mg/kg, route oral. As to conditions: in vivo. The method in brief: as §4
Data set [11] can be described thus: Clearance in Wistar rat at 1 mg/kg, iv by UPLC-MS/MS analysis. The data set is classed as ADME, organism-based. Also noted: dose 1 mg/kg, route intravenous. Conditions: in vivo. The method in brief:
as §2

Data set [12] in a line: as §3. The data set is classed as ADME, organism-based, Plasma. Also noted: time < 6 hr, dose 10 mg/kg, route oral. Conditions: Wistar, plasma. The method, boiled down: as §2
A short description of data set [13]: as §5. The data set is classed as ADME, organism-based. As to conditions: Wistar, in vivo. The method in brief:
as §2

Usually solubility stands for how much of the substance goes into solution per volume. One may read the Cmax as the peak of the concentration-time curve. As a reminder, the AUC is concentration integrated over time. Higher therefore signals high exposure. Broadly, the half-life is how long it takes for the measured level to halve. A low value points to fast loss. For orientation: Tmax means the time at which the peak concentration occurs. Take `Cc1ccccc1-c1c2nccc(-c3ccc(F)cc3F)c2cc[n+]1[O-]`: the figures for the solubility in [1] and in data set [2] were 41 µg/mL (≈ 118 µM) and 27 µg/mL (≈ 77.5 µM), respectively. Also, the metabolised at 0.5 h, 5 µM is under 5% in data set [3] and 9% in data set [5]. In data set [4], this compound registered a Cmax of 5300 nM. This compound also displayed an AUC in data set [6] of 29.5 µM·h. The compound further had a half-life in data set [7] of 7.4 h. For the same compound, the Vd in [8] was 1.7 L/kg. For the same compound, the F in data set [9] is 38%. Also, in data set [10], the Tmax came to 3.5 h.

As usually defined, the clearance is the rate of elimination divided by the concentration. The term AUC(0-t) denotes exposure summed from dosing to a finite time, without extrapolation to infinity. Read a low AUC(0-t) as less exposure. The term bioavailability denotes dose-corrected exposure relative to a reference, in per cent. A high value points to much systemic uptake. Compound `[O-][n+]1ccc2c(-c3ccc(F)cc3F)cc(C3CCNCC3)nc2c1-c1c(Cl)cccc1Cl` yielded a Cmax in [4] of 200 nM. In [11], the clearance was 102 mL/min/kg. The AUC(0-t) at 6 h in data set [12] is 0.48 µM·h. The half-life in data set [7] is 2.3 h. In [8], the Vd worked out at 13.7 L/kg. Further, the bioavailability in data set [13] came to 16%. For the same compound, the Tmax in [10] was determined as 0.3 h.

With `[O-][n+]1ccc2c(-c3ccc(F)cc3F)cc(NC3CCNCC3)nc2c1-c1c(F)cccc1F`, in data set [4], the Cmax was 90 nM. The compound also showed a clearance in data set [11] of 59 mL/min/kg. Also, in [12], the AUC(0-t) at 6 h was 0.05 µM·h. For the same compound, the half-life in [7] was 4.6 h. Further, the Vd in [8] was 10.3 L/kg. Moreover, in data set [13], the bioavailability is under 10%. The time to peak (Tmax) in data set [10] worked out at 0.3 h.
